Series [1] is described as follows: Antioxidant activity assessed as ABTS radical scavenging activity after 7 mins. It counts as physicochemical. Summed up:
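ABTS radical cation made from 7 mM ABTS with 2.45 mM persulfate (final), kept in the dark at room temperature 12–16 h. It was then diluted in water pH 7.4 to A734 0.80 and mixed with compound or Trolox standard (final 0–60 µM). A734 was read at 7 min. Percent inhibition plotted against concentration; at least three runs, in triplicate.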

For series [2], the system named is PC-12. The series is described as follows: cells. Particulars: Rattus norvegicus, PC-12, 1 h.
Series [3] can be described thus: Antioxidant activity assessed as inhibition of Fe2+-induced DMPO-OH adduct formation from H2O2 preincubated for 30 secs followed by DMPO/H2O2 addition measured after 150 secs by ESR analysis. It counts as physicochemical. In a few lines: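 Fenton/ESR spin trapping: 1 mM ammonium iron(II) sulfate was added to 5–500 µM compound, then Tris buffer pH 7.4 (final pH 7.2–7.4). After 30 s, 100 mM DMPO and 100 mM H2O2 were added (stock concentrations). The ESR spectrum was recorded 150 s after H2O2, at room temperature. DMPO-OH adduct expressed as % of control containing FeSO4, H2O2 and DMPO only.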

The target in series [4] is P2Y purinoceptor 1 (Homo sapiens, UniProt P47900). The series is described as follows: Agonist activity at GFP-tagged human P2Y1R transfected in human 1321N1 cells assessed as increase in intracellular Ca2+ level by fura 2/AM probe-based fluorescence assay. It counts as functional, cell-based.
Sequence of P2Y purinoceptor 1 (P47900 whole entry): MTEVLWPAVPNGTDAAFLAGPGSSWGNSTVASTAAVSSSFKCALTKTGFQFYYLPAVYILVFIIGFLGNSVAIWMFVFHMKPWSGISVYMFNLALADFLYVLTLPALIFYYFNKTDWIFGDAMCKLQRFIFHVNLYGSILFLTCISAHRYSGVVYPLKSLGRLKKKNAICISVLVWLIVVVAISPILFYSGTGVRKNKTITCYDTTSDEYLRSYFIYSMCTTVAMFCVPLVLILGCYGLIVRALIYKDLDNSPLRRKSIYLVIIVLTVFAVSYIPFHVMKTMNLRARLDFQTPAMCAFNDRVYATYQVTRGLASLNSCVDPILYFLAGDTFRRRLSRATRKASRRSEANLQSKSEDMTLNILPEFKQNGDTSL
Series [5] deals with T1, P2Y purinoceptor 11 (Homo sapiens, UniProt Q96G91).
T1 sequence (Q96G91 whole entry): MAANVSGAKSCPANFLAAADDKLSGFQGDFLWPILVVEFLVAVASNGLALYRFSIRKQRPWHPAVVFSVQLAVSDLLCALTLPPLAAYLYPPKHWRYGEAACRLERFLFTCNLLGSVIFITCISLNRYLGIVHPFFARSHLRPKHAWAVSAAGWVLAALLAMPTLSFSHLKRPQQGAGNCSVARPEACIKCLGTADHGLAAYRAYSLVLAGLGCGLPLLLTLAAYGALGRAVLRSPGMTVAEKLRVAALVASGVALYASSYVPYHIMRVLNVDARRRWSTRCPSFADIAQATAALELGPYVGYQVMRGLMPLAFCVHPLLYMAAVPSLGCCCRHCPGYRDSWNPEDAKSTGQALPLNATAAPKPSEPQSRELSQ
The series is described as follows: Agonist activity at GFP-tagged human P2Y11R transfected in human 1321N1 cells assessed as increase in intracellular Ca2+ level by fura 2/AM probe-based fluorescence assay. It counts as functional, cell-based.

Series [6] is described as follows: Metal chelating activity assessed as inhibition of Fe2+-ferrozine complex formation after 10 mins. The format is physicochemical. In a few lines: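 Competitive ferrozine assay. FeSO4 (final 10 µM) and ferrozine (final 20 µM) are mixed with nucleotide in DDW at final 25–200 µM and agitated 10 min at room temperature. Absorbance of the Fe(II)-ferrozine complex is read at 562 nm with and without compound, and inhibition of complex formation is calculated. Three experiments, mean ± S.D.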

Series [7] has as its system Cerebral cortex neuron. The series is described as follows: Neuroprotective activity against Fe2+-induced oxidative damage in rat primary cortical neurons assessed as cell viability at 0.01 to 25 uM after 24 hrs by MTT assay. The format is functional, cell-based. Summed up: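 Rat (1-day-old) cortical neurons were grown serum-free in DMEM/F12 with B-27 on poly-ornithine, treated with Ara-C and cultured 5 d. Cells were pretreated with nucleotide (0.01–25 µM), then exposed to FeSO4 3 µM final for 24 h. MTT 1 mg/mL was added for 2 h at 37 °C, formazan dissolved in DMSO, A550 read. Viability given as % of vehicle control; three independent experiments in triplicate.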
In general terms: Tetrazolium dyes change colour on reduction, which living cells bring about.

Series [8] deals with PC-12.
The test system of series [9] is Cerebral cortex neuron. Kind of series: Neuroprotective activity against Fe2+-induced morphological changes in rat primary cortical neurons at 0.2 to 100 uM after 24 hrs by light microscopic analysis. It counts as functional, cell-based. Summed up: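 Primary rat cortical neurons were exposed to 3 µM FeSO4 for 24 h, with compound at 0.2, 5 and 100 µM. Morphology (cell number, extensions, cytoskeleton) was examined by light microscopy at 100×.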

Series [10] has as its system PC-12. The series is described as follows: Antioxidant activity in rat PC12 cells assessed as inhibition of Fe2+-induced reactive oxygen species formation at 0.01 to 25 uM after 1 hr by DCFH-DA dye-based fluorometric analysis in presence of P2Y12R antagonist 2-MeS-AMP. It counts as functional, cell-based. Summed up:
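PC12 cells (DMEM, seeded 24 h) were preincubated 20 min with 50 µM P2Y12 antagonist 2-MeS-AMP. They were then loaded with DCFH-DA, given test compound at 0.01–25 µM, and oxidised with FeSO4 (final 0.16 µM). DCF fluorescence 485/530 nm over 1 h at 37 °C. ROS inhibition compared with no-antagonist control; three independent experiments in triplicate.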

For series [11], the system named is NTERA2. Kind of series: Antioxidant activity in human NTERA2 cells assessed as inhibition of Fe2+-induced reactive oxygen species formation at 0.01 to 25 uM after 1 hr by DCFH-DA dye-based fluorometric analysis in presence of P2Y1R antagonist MRS2179. It counts as functional, cell-based. In a few lines: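 Ntera-2 cells (DMEM, seeded 24 h) were preincubated 20 min with 40 µM P2Y1 antagonist MRS2179. They were then loaded with DCFH-DA and treated with compound at 0.01–25 µM, with oxidation started by FeSO4 (final 0.16 µM). DCF fluorescence 485/530 nm, 1 h at 37 °C. Three independent experiments in triplicate.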

A short description of series [12]: Half life of the compound in RPMI-1640 medium at 37 degC by HPLC analysis. The format is ADME. Summed up:
(§1)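 Nucleotides were incubated in human blood serum or RPMI-1640 at 37 °C for 0.5–24 h. Hydrolysis was followed by the change in HPLC peak integration of each analogue over time, and half-life was derived from this.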

The nature of series [13]: Half life in human serum at 37 degC by HPLC analysis. The format is ADME, cell-free. In a few lines:
as §1

The IC50 is the concentration that inhibits the measured activity by half. The EC50 is the concentration needed to bring the measured effect to its halfway point. As usually defined, the half-life is the time in which the quantity being followed falls by half.

Activity calls are given as the source filed them. The rule behind the calls is not given here.

Turning to `Nc1nc(Cl)nc2c1ncn2[C@@H]1O[C@H](COP(=O)(S)OP(=O)(O)OP(=O)(O)O)[C@@H](O)[C@H]1O` (stereo in doubt; 9A), the values for the IC50 in [1], in series [2] and in series [3] were 25 µM, 106 µM and 37 µM, respectively. For the same compound, the EC50 stood at 0.73 µM in series [4] and 9.1 µM in series [5].

Turning to `Cc1c(C)c2c(c(C)c1O)CCC(C)(C(=O)O)O2` (stereo not drawn) [TROLOX], the IC50 in series [1] was determined as 18 µM; in [6], 150 µM.

With `O=C(O)CN(CCN(CC(=O)O)CC(=O)O)CC(=O)O` [EDETIC ACID], the IC50 in [3] is 54 µM.

Turning to `Nc1ncnc2c1ncn2[C@@H]1O[C@H](COP(=O)(O)OP(=O)(O)S)[C@@H](O)[C@H]1O` (stereo partly drawn), the IC50 in series [1] was 15 µM; in series [6], 85 µM; in series [2], 20 µM; in [3] it was 19 µM. For the same compound, the figures for the EC50 in series [4] and in [5] were 1.27 µM and 32.7 µM, respectively.

For the compound `CSc1nc(N)c2ncn([C@@H]3O[C@H](COP(=O)(S)OP(=O)(O)O)[C@@H](O)[C@H]3O)c2n1` (stereo in doubt; 7B), in series [7], the result was Active.

As for `Nc1nc(Cl)nc2c1ncn2[C@@H]1O[C@H](COP(=O)(S)OP(=O)(O)O)[C@@H](O)[C@H]1O` (stereo in doubt; 8B), the IC50 is 12 µM in series [1], 0.11 µM in [8] and 39 µM in series [3]. The EC50 in series [4] turned out to be 1.5 µM; in [5], 0.5 µM.

For `CSc1nc(N)c2ncn([C@@H]3O[C@H](COP(=O)(O)OP(=O)(O)S)[C@@H](O)[C@H]3O)c2n1` (stereo partly drawn), the IC50 in series [1] was 15 µM; in [2], 12 µM; in series [3], 21 µM. Further, the figures for the EC50 in series [4] and in series [5] were 0.037 µM and 0.9 µM, respectively.

`Nc1nc(Cl)nc2c1ncn2[C@@H]1O[C@H](COP(=O)(O)OP(=O)(O)S)[C@@H](O)[C@H]1O` (stereo partly drawn): the IC50 worked out at 13 µM in series [1], 5 µM in [2] and 21 µM in [3]. Also, the EC50 in series [4] was 0.09 µM; in [5] it was 1 µM.

With `Nc1ncnc2c1ncn2[C@@H]1O[C@H](COP(=O)(S)OP(=O)(O)O)[C@@H](O)[C@H]1O` (stereo in doubt; 6B), the IC50 in series [1] stood at 22 µM; in [8], 39 µM; in series [3], 36 µM. For the same compound, the EC50 in series [4] amounted to 0.13 µM; in series [5], 8.7 µM.

Take `CSc1nc(N)c2ncn([C@@H]3O[C@H](COP(=O)(S)OP(=O)(O)O)[C@@H](O)[C@H]3O)c2n1` (stereo in doubt; 7A): the outcome in series [9] was Active. The inhibition result in series [10] and in [11] was “inactive” in each case.

With `Nc1ncnc2c1ncn2[C@@H]1O[C@H](COP(=O)(O)OP(=O)(O)OP(=O)(O)O)[C@@H](O)[C@H]1O` [ADENOSINE TRIPHOSPHATE], in series [1], the IC50 was 60 µM.

For `Nc1nc(Cl)nc2c1ncn2[C@@H]1O[C@H](COP(=O)(S)OP(=O)(O)O)[C@@H](O)[C@H]1O` (stereo in doubt; 8A), the values for the IC50 in series [1], in [2] and in series [3] were 11 µM, 0.2 µM and 36 µM, respectively. Also, the EC50 in [4] came out at 0.03 µM; in series [5], 1.4 µM.

As for `Nc1nc(Cl)nc2c1ncn2[C@@H]1O[C@H](COP(=O)(S)OP(=O)(O)OP(=O)(O)O)[C@@H](O)[C@H]1O` (stereo in doubt; 9B), the IC50 in series [1] was 24 µM; in series [8], 100 µM; in series [3], 27 µM. For the same compound, the EC50 in series [4] came to 0.88 µM; in series [5], 1.1 µM.

`O=C(O)CC(O)(CC(=O)O)C(=O)O` [CITRIC ACID]: in series [6], the IC50 worked out at 300 µM.

As to `O=C(O)CN(CCN(CC(=O)O)CC(=O)O)CCN(CC(=O)O)CC(=O)O` [PENTETIC ACID], in [6], the IC50 came out at 90 µM.

`Nc1ncnc2c1ncn2[C@@H]1O[C@H](COP(=O)(S)OP(=O)(O)O)[C@@H](O)[C@H]1O` (stereo in doubt; 6A): the IC50 in series [1] turned out to be 20 µM; in series [2] it was 38 µM; in series [3] it was 31 µM. Besides, the 50% effective concentration (EC50) in series [4] was 0.08 µM; in series [5] it was 4.5 µM. Also, the half-life in [12] and in series [13] was 14.5 h throughout.

For the origin of these results see ChEMBL document CHEMBL3632592, “Identification of Highly Promising Antioxidants/Neuroprotectants Based on Nucleoside 5'-Phosphorothioate Scaffold. Synthesis, Activity, and Mechanisms of Action” (J Med Chem, 2015).
